The text below walks through data of ChEMBL document CHEMBL3102749, “Antiprotozoal activity of dicationic 3,5-diphenylisoxazoles, their prodrugs and aza-analogues” (Bioorg Med Chem, 2014).

Usually pIC50 stands for the IC50 on a negative log10 scale, so that one unit is a factor of ten.

pIC50: −log10 of the molar value. Active and inactive are the calls of the source. The rule behind the calls is not given here.

Data set [1] concerns Trypanosoma brucei rhodesiense. As to the kind of experiment: Trypanocidal activity against bloodstream form of Trypanosoma brucei rhodesiense STIB900 infected in NMRI mouse assessed as mean survival days at 25 mg/kg, po qd administered for 4 days. In kind it is functional. The gist of the method: (§1)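 Mice infected with T. b. rhodesiense STIB900 (acute model) dosed once daily for 4 consecutive days, ip (diamidines) or oral (prodrugs). Cure means survival to 60 days post infection without parasitemia relapse. Mean survival days post infection are averaged over all mice, with cured mice counted as >60 days.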

For data set [2], the system named is Trypanosoma brucei rhodesiense. As to the kind of experiment: Trypanocidal activity against bloodstream form of Trypanosoma brucei rhodesiense STIB900 infected in NMRI mouse assessed as decrease in parasitemia at 25 mg/kg, po qd administered for 4 days measured once per week until 60 days by microscopic analysis. Format: functional, organism-based. More on the design: dose 25 mg/kg. The gist of the method: (§2)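 Mice infected with T. b. rhodesiense STIB900 received one dose daily for 4 consecutive days, 4 mice per group. Diamidines were given intraperitoneally and prodrugs orally. The primary endpoint was cures per group: a mouse counted as cured if it survived 60 days post-infection without parasitemia relapse.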

The next data set relates to L6. The experiment in a line: Cytotoxicity against rat L6 cells assessed as cell viability after 70 hrs by Alamar blue assay. In kind it is cell-based. Particulars: L6, 70 h.
Data set [3] has as its system Trypanosoma brucei rhodesiense. As to the kind of experiment: Trypanocidal activity against bloodstream form of Trypanosoma brucei rhodesiense STIB900 infected in NMRI mouse assessed as mean survival days at 5 mg/kg, ip qd administered for 4 days. Format: functional. Conditions: route intraperitoneal. The gist of the method:
as §1

The nature of data set [4]: Selectivity index, ratio of IC50 for rat L6 cells to IC50 for chloroquine/pyrimethamine-resistant Plasmodium falciparum K1 infected in human red blood cells. Format: toxicity, cell-based. Particulars: read-out: Ratio IC50. The procedure, abridged:
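Ratio of IC50 in L6 rat myoblast cytotoxicity assay to IC50 against P. falciparum K1; each IC50 is the mean of two independent assays.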

Data set [5] has as its system Trypanosoma brucei rhodesiense. As to the kind of experiment: Antitrypanosomal activity against Trypanosoma brucei rhodesiense STIB900 assessed as growth inhibition after 70 hrs by Alamar blue assay. Particulars: STIB900, 70 h. Format: functional, organism-based. On the technique in general: Resazurin is reduced to fluorescent resorufin, in cell work by metabolically active cells.

Data set [6] can be described thus: Selectivity index, ratio of IC50 for rat L6 cells to IC50 for Trypanosoma brucei rhodesiense STIB900. Format: toxicity, cell-based. Particulars: read-out: Ratio IC50. The gist of the method: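 Ratio of IC50 in L6 rat myoblast cytotoxicity assay to IC50 against T. b. rhodesiense STIB900; each IC50 is the mean of two independent assays.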
The next data set relates to Plasmodium falciparum. The experiment in a line: Antiplasmodial activity against chloroquine/pyrimethamine-resistant Plasmodium falciparum K1 infected in human red blood cells assessed as [3H]-hypoxanthine incorporation incubated for 48 hrs prior to [3H]-hypoxanthine addition measured after 24 hrs by liquid scintillation counting analysis. Format: functional, organism-based.

Data set [7] deals with Trypanosoma brucei rhodesiense. As to the kind of experiment: Trypanocidal activity against bloodstream form of Trypanosoma brucei rhodesiense STIB900 infected in NMRI mouse assessed as decrease in parasitemia at 5 mg/kg, ip qd administered for 4 days measured once per week until 60 days by microscopic analysis. In kind it is functional, organism-based. More on the design: dose 5 mg/kg. The gist of the method:
as §2

For the compound `Cl.Cl.Cl.N/C(=N\O)c1ccc(-c2cc(-c3ccc(/C(N)=N/O)cc3Cl)on2)cc1`, the MSD in data set [1] was over 36.5 days. The result in data set [2] was inactive.

Take `Cl.Cl.N=C(N)c1ccc(-c2cc(-c3ccc(C(=N)N)nc3)on2)cc1`: the figures for the pIC50 (in the data set with L6; in data set [5]; in the data set on Plasmodium falciparum) were 5.75, 8.57 and 8.77, respectively. For the same compound, the MSD in data set [3] is over 57.25 days. The selectivity ratio in data set [4] worked out at 1050; in [6] it was 643.

In the case of `COc1cc(C(=N)N)ccc1-c1cc(-c2ccc(C(=N)N)cc2)on1.Cl.Cl`, the MSD in data set [3] is over 60 days. Moreover, the result in data set [7] was Active.

For the compound `Cl.Cl.N/C(=N\O)c1ccc(-c2cc(-c3cccc(/C(N)=N/O)c3)no2)cc1`, in [1], the MSD is 20 days. For the same compound, the result in data set [2] was inactive.

On to `Cl.Cl.Cl.N=C(N)c1cccc(-c2cc(-c3ccc(C(=N)N)cc3Cl)no2)c1`, for which, in data set [3], the MSD worked out at 24 days. Besides, the outcome in data set [7] was inactive.

Regarding `CO/N=C(\N)c1cccc(-c2cc(-c3ccc(/C(N)=N/OC)cc3Cl)on2)c1.Cl.Cl.Cl`, in data set [1], the MSD came to 14 days. Further, the result in data set [2] was inactive.

Consider `Cl.Cl.Cl.N=C(N)c1cccc(-c2cc(-c3cc(C(=N)N)ccc3Cl)no2)c1`, for which, in data set [3], the MSD was found to be 22.25 days. Moreover, in data set [7], the result was inactive.

As for `CO/N=C(\N)c1ccc(-c2cc(-c3cc(/C(N)=N/OC)ccc3OC)no2)cc1.Cl.Cl`, the MSD in data set [1] was over 37.25 days.

On to `CO/N=C(\N)c1ccc(-c2cc(-c3cccc(/C(N)=N/OC)c3)no2)cc1.Cl.Cl`, for which the MSD in data set [1] was 8 days. In addition, in [2], the result was inactive.

Consider `Cl.Cl.Cl.N=C(N)c1ccc(-c2cc(-c3ccc(C(=N)N)cc3Cl)on2)cc1`, for which the MSD in [3] was over 31 days. For the same compound, the result in data set [7] was inactive.

Take `N=C(N)c1cncc(-c2cc(-c3cccc(C(=N)N)c3)on2)c1`: the results for the negative-log IC50 (pIC50) (with L6; in [5]; in the data set on Plasmodium falciparum) were under 3.74, 6.23 and 7.74, respectively. The results for the selectivity ratio in [4] and in data set [6] were over 10000 and over 309, respectively.

Consider `N=C(N)c1cccc(-c2cc(-c3cc(C(=N)N)ccn3)on2)c1`, for which the pIC50 is under 3.74 in the data set with L6, 6.74 in [5] and 7.60 in the data set with Plasmodium falciparum. The selectivity ratio in [4] was over 7230; in [6], over 986.

Consider `COc1cc(C(=N)N)ccc1-c1cc(-c2cc(C(=N)N)ccc2OC)on1.Cl.Cl`, for which, in data set [3], the MSD was over 60 days. Further, in data set [7], the result was Active.

Regarding `N=C(N)c1cncc(-c2cc(-c3cncc(C(=N)N)c3)on2)c1`, the results for the negative-log IC50 (pIC50) (in the data set on L6; in [5]; in the data set with Plasmodium falciparum) were under 3.74, 5.21 and 6.84, respectively. Besides, the results for the selectivity ratio in data set [4] and in data set [6] were over 1250 and over 29, respectively.

With `Cl.Cl.Cl.N=C(N)c1ccc(-c2cc(-c3ccc(C(=N)N)cc3Cl)no2)cc1`, the MSD in data set [3] was 28 days. The result in data set [7] was inactive.

In the case of `Cl.Cl.Cl.N=C(N)c1cccc(-c2cc(-c3cc(C(=N)N)ccc3Cl)on2)c1`, the MSD in data set [3] was 25 days. Moreover, in data set [7], the outcome was inactive.

Turning to `Cl.Cl.N=C(N)c1cccc(-c2cc(-c3ccc(C(=N)N)nc3)on2)c1`, the negative-log IC50 (pIC50) is 5.85 with L6, 8.43 in data set [5] and 8.96 in the data set with Plasmodium falciparum. Also, the MSD in data set [3] is over 41.75 days. Moreover, the selectivity ratio in [4] came to 1290; in [6], 379. Moreover, the outcome in [7] was inactive.

Take `N=C(N)c1ccc(-c2cc(-c3ccc(C(=N)N)cn3)on2)nc1`: the negative logarithm of the IC50 (pIC50) with L6 is under 3.74; in data set [5], 6.22; with Plasmodium falciparum, 6.87. Besides, the figures for the selectivity ratio in data set [4] and in data set [6] were over 1350 and over 302, respectively.

For `Cl.Cl.N=C(N)c1ccc(-c2cc(-c3ccc(C(=N)N)cc3[N+](=O)[O-])no2)cc1`, the MSD in data set [3] was over 51.25 days.

As for `Cl.Cl.N=C(N)c1ccc(-c2cc(-c3ccc(C(=N)N)cn3)no2)cc1`, the pIC50 with L6 is 4.34; in [5], 7.30; in the data set with Plasmodium falciparum it was 7.78. The MSD in data set [3] was over 52.75 days. Moreover, the figures for the selectivity ratio in data set [4] and in [6] were 2770 and 915, respectively.

Regarding `COc1ccc(C(=N)N)cc1-c1cc(-c2ccc(C(=N)N)cc2[N+](=O)[O-])no1.Cl.Cl`, the MSD in data set [3] was over 60 days. Also, the result in data set [7] was Active.

Regarding `C[C@@H]1CC[C@H]2[C@@H](C)C(=O)O[C@@H]3O[C@@]4(C)CC[C@@H]1[C@]32OO4` [ARTEMISININ], the values for the negative-log IC50 (pIC50) in the data set with L6 and in the data set with Plasmodium falciparum were under 3.74 and 8.40, respectively.

Take `CO/N=C(\N)c1cccc(-c2cc(-c3ccc(/C(N)=N/OC)cc3OC)no2)c1.Cl.Cl`: the MSD in [1] was over 50 days.

As for `N=C(N)c1ccc(-c2cc(-c3cc(C(=N)N)ccn3)no2)nc1`, the pIC50 in the data set with L6 was under 3.74; in data set [5], 5.78; in the data set on Plasmodium falciparum, 8.13. The figures for the selectivity ratio in [4] and in data set [6] were over 2430 and over 180, respectively.

Take `Cl.Cl.N=C(N)c1cccc(-c2cc(-c3cncc(C(=N)N)c3)on2)c1`: the negative logarithm of the IC50 (pIC50) with L6 is under 3.74; in data set [5], 6.68; with Plasmodium falciparum, 7.66. The MSD in data set [3] was found to be 21.75 days. In addition, the values for the selectivity ratio in data set [4] and in data set [6] were over 9170 and over 964, respectively. In addition, the outcome in data set [7] was inactive.

`Cl.Cl.N=C(N)c1ccc(-c2cc(-c3cc(C(=N)N)ccn3)on2)cc1`: the pIC50 in the data set on L6 was 3.83; in data set [5], 7.19; in the data set with Plasmodium falciparum, 7.24. For the same compound, in [3], the MSD is 28.5 days. Moreover, the selectivity ratio stood at 2570 in data set [4] and 2320 in [6]. In addition, the result in data set [7] was inactive.

As to `Cl.Cl.N=C(N)c1cccc(-c2cc(-c3ccc(C(=N)N)nc3)no2)c1`, the results for the pIC50 (in the data set on L6; in data set [5]; in the data set on Plasmodium falciparum) were 5.68, 8.74 and 9.30, respectively. Also, in [3], the MSD was over 60 days. The selectivity ratio was 3800 in data set [4] and 1120 in data set [6]. The outcome in data set [7] was Active.

Turning to `CO/N=C(\N)c1ccc(-c2cc(-c3ccc(/C(N)=N/OC)cc3)on2)cc1.Cl.Cl`, the MSD in data set [1] was over 42.25 days.

`N=C(N)c1ccnc(-c2cc(-c3cc(C(=N)N)ccn3)on2)c1`: the results for the negative-log IC50 (pIC50) (in the data set with L6; in data set [5]; in the data set with Plasmodium falciparum) were under 3.74, 5.24 and 6.49, respectively. For the same compound, the selectivity ratio in [4] is over 550; in data set [6], over 32.

Turning to `Cl.Cl.N=C(N)c1ccc(-c2cc(-c3cccc(C(=N)N)c3)no2)nc1`, the figures for the pIC50 (with L6; in data set [5]; in the data set on Plasmodium falciparum) were 3.94, 8.14 and 8.39, respectively. For the same compound, the MSD in data set [3] was over 38.75 days. The selectivity ratio in data set [4] is 27800; in data set [6], 15900. The result in data set [7] was inactive.

On to `N=C(N)c1ccc(-c2cc(-c3cc(C(=N)N)ccn3)on2)nc1`, for which the negative logarithm of the IC50 (pIC50) in the data set on L6 is under 3.74; in data set [5], 5.47; with Plasmodium falciparum, 6.85. In addition, the selectivity ratio was over 1260 in data set [4] and over 53 in [6].

For the compound `Cl.Cl.N=C(N)c1ccc(-c2cc(-c3ccc(C(=N)N)cc3[N+](=O)[O-])on2)cc1`, in data set [3], the MSD was over 53.75 days.

For `Cl.Cl.N=C(N)c1ccc(-c2cc(-c3ccc(C(=N)N)cc3)on2)cc1`, in data set [3], the MSD was over 60 days.

For `Nc1nc(N)nc(Nc2ccc([As]3SCC(CO)S3)cc2)n1` (stereo not given), in [7], the result was Active.

As for `COc1cc(/C(N)=N/O)ccc1-c1cc(-c2ccc(/C(N)=N/O)cc2)on1.Cl.Cl`, the MSD in [1] is over 42 days.

Consider `N=C(N)c1cccc(-c2cc(-c3cc(C(=N)N)ccn3)no2)c1`, for which the pIC50 with L6 was 3.89; in [5], 6.31; in the data set with Plasmodium falciparum, 7.82. Further, the values for the selectivity ratio in data set [4] and in [6] were 8700 and 265, respectively.

For the compound `Cl.Cl.N=C(N)c1ccc(-c2cc(-c3cncc(C(=N)N)c3)on2)cc1`, the pIC50 is 5.36 in the data set with L6, 7.84 in [5] and 7.72 in the data set on Plasmodium falciparum. Besides, the MSD in data set [3] is over 54.5 days. In addition, the selectivity ratio was 231 in [4] and 302 in [6].

On to `Cl.Cl.N=C(N)c1ccc(-c2cc(-c3ccc(C(=N)N)cn3)on2)cc1`, for which the results for the negative-log IC50 (pIC50) (with L6; in [5]; in the data set on Plasmodium falciparum) were 4.44, 7.92 and 8.02, respectively. The MSD in [3] was over 44 days. Besides, the selectivity ratio in [4] is 3750; in data set [6], 2970.

Consider `COc1cc(C(=N)N)ccc1-c1cc(-c2ccc(C(=N)N)cc2OC)on1.Cl.Cl`, for which the MSD in data set [3] was over 60 days. The result in data set [7] was Active.
